Experimental findings from PubChem BioAssay AID1040 (The Scripps Research Institute Molecular Screening Center, 2008) are described below.

Where “and” joins values, the source holds several entries; their conditions need not be identical. Equal entries are not always repeated. Screen size: about 200,000 compounds; about 2,000 (1%) were called active. The sample holds actives, similar compounds and a random draw of the others, so the mix is not that of the screen. A number with no mark means an inactive call.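 How the source made its calls: active means inhibition above the campaign mean inhibition of all tested compounds plus 3 SD (cut at about 20% in these data); inactive means the rest.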

Chain of Neuropeptide Y receptor type 1 (Homo sapiens) (P25929 whole entry, looked up): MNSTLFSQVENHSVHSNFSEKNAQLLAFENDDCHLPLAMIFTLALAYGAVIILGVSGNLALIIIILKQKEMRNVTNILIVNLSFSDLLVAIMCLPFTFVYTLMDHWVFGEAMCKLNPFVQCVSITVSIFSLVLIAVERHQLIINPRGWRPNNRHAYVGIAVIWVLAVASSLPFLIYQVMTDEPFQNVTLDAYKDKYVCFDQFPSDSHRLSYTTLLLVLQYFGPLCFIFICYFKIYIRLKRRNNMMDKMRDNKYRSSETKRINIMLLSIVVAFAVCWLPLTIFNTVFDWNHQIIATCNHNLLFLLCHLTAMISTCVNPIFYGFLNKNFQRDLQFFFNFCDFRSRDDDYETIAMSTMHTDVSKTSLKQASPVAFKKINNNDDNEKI

This experiment deals with Neuropeptide Y receptor type 1 (Homo sapiens) (UniProt P25929). The experiment is described as follows: NPY-Y1 receptor antagonists, primary screen, cell-based (AID 1040).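 Further: 0% = DMSO wells given NPY plus isoproterenol and 100% = isoproterenol alone without NPY.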 The conditions noted are these: HEK293-CNG Y1 cells, membrane potential fluorescence; at 3.6 µM; stronger effect = higher value; NPY at EC95, then isoproterenol. Put shortly:
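Test system – HEK293 Y1/CNG channel cell line · Also added – NPY agonist 25 nM, then isoproterenol 1 µM plus Ro 20-1724 25 µM · Compound dosing – one concentration, 3.6 µM, in 0.4% DMSO · Schedule – compound incubation 1 h at room temperature, readout 45 min post-stimulation · Technique – fluorescence, membrane potential probe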
Regarding `CC(Nc1nc(N2CCCC2)nc2ccccc12)c1ccccc1` (centres undefined), the inhibition is 32.6% (active).

`Cc1nn(CC(=O)Nc2ccc(C#N)cc2)c(C)c1[N+](=O)[O-]`: the inhibition was -0.39%.

Consider `CC(=O)Nc1cccc(-c2nc3ccccc3s2)c1C`, for which the inhibition was 3.27%.

Take `CCC(c1nnnn1C1CCCC1)N(Cc1cccs1)Cc1cc2cccc(C)c2[nH]c1=O` (centres undefined): the inhibition is 20.4% (active).

As for `Cc1nc(-c2ccccc2)cn2c1nc1ccccc12`, the inhibition is 5.56%.

In the case of `Cc1ccc(OCC(=O)Nc2cccc3c2CCCC3)cc1C`, the inhibition is 21.6% (active).

With `CCCOC(=O)c1[nH]c2c(c1C)C(=O)CC(c1cc(OC)c(OC)c(OC)c1)C2` (centres undefined), the inhibition was -8.2%.

Turning to `O=C(c1cccc(S(=O)(=O)Nc2ccccc2Cl)c1)N1CCN(C(=O)c2ccco2)CC1`, the inhibition was -2.11%.

As for `CCOCCCNCc1cc(Br)ccc1OCC`, the inhibition is 11.8%.

Consider `CCO[C@H]1OC(C(=O)O)=C[C@@H](C2CCCCC2)[C@@H]1CCCO`, for which the inhibition was -4.69%.

Take `CS(=O)(=O)n1nc(-c2ccccc2)nc1NCc1ccco1`: the inhibition was -0.86%.

As to `CCn1cc(C(=O)NCc2ccc3c(c2)OCO3)c2cc(OC)c(OC)cc2c1=O`, the inhibition was 1.79%.

Turning to `CCC1(CC)NC(=O)N(CC(=O)OCC(=O)NC(=O)c2ccccc2)C1=O`, the inhibition was 1.96%.

Consider `COC(=O)Cc1ccc(N(Cc2ccccc2F)S(=O)(=O)c2ccc(Br)cc2)cc1`, for which the inhibition is 18.1%.

For `O=c1c2ccccc2nc2n1C1(CCCCC1)Cc1ccccc1-2`, the inhibition was 32% (active).

`Cc1ccc(OCC(=O)N/N=C\c2ccco2)c(C)c1`: the inhibition is 7.4%.

Regarding `COc1ccc(C(CCNCc2ccccc2F)c2ccc(F)cc2)cc1` (centres undefined), the inhibition is 9.35%.

`Cc1ccc(S(=O)(=O)N(C)CC(=O)OCC(=O)N2CC(=O)Nc3ccccc32)cc1`: the inhibition was 1.33%.

On to `Cc1cc(N2CCN(C)CC2)nc2ccc(NC(=S)N3CCOCC3)cc12`, for which the inhibition is 6.76%.

For the molecule `CCC(=O)c1ccc(N2CCN(C(=O)c3cc([N+](=O)[O-])ccc3F)CC2)c(F)c1`, the inhibition is -2.39%.

As for `O=C(NCCNc1ccc([N+](=O)[O-])cc1)c1cccc2c(Br)cccc12`, the inhibition is 10.2%.

Turning to `Fc1ccc(-c2nnc(CSc3nnc(-c4ccc5c(c4)OCO5)o3)o2)cc1`, the inhibition was 29.9% (active).

For `CCOC(=O)c1cn(Cc2cccc(C)c2)nn1`, the inhibition was -0.81%.

As for `Cc1cccc(NC(=S)Nc2ccc(Cl)c(Cl)c2)c1`, the inhibition was 1.7%.

With `O=S(=O)(O)c1nc2ccccc2n1Cc1ccc(Cl)cc1Cl`, the inhibition is -2.49%.

Turning to `Cc1nonc1C(=O)N/N=C/c1ccc(O)cc1`, the inhibition was -0.92%.

On to `CCCCNC(=O)c1onc(CSc2cccc(OC)c2)c1C(=O)O`, for which the inhibition is 28.4% (active).

Turning to `CCCCCCC(=O)Nc1nc(C)c(-c2csc(Nc3cc(Cl)ccc3OC)n2)s1`, the inhibition is 11.2%.

Turning to `CC(Nc1nc(N2CCOCC2)nc2ccccc12)c1ccccc1` (centres undefined), the inhibition is 8.28%.

On to `O=C(Cc1cccs1)N(CC1CCCO1)C1(C(=O)NC2CCCCC2)CCCCC1` (centres undefined), for which the inhibition was 50.3% (active).

Take `O=c1[nH]c2ccccc2s1`: the inhibition was 1.2%.

Take `Cc1ccccc1Nc1scc(-c2ccc(Br)cc2)[n+]1-c1ccccc1C`: the inhibition is 31.6% (active).

As to `CC1(C)OC(=O)C(=CNC(CO)C(=O)O)C(=O)O1` (centres undefined), the inhibition is 0.88%.

On to `CCCCN(CC)C(=O)c1ccc2c(c1)OCO2`, for which the inhibition was -2.36%.

Take `O=S(=O)(Cc1ccccc1)c1nc2ccccc2n1Cc1ccccn1`: the inhibition is -1.06%.

Take `O=C(NCc1ccncc1)NC12CC3CC(CC(C3)C1)C2`: the inhibition was -6.14%.

As to `O=C(c1cc(-c2ccccc2O)on1)N1CCCC1`, the inhibition is -3.05%.

Turning to `C/C=C/c1ccc(OCC(O)CN2CCCCCCC2)c(OC)c1` (centres undefined), the inhibition was 16.4%.

Regarding `COc1ccc2c(c1)C(C)=CC(C)(C)N2C(=O)CNCc1ccc2c(c1)OCO2`, the inhibition is 27.3% (active).

Take `CCC/C=C(\CCC)C(NC(=O)Cc1ccccc1)c1ccc(C(=O)OC)cc1` (centres undefined): the inhibition is 26.8% (active).

`CCS(=O)(=O)Nc1ccc(C2=NN(C(C)=O)C(c3cccs3)C2)cc1` (centres undefined): the inhibition is -0.01%.

Consider `Cc1ccc(C(=O)C[n+]2cc(-c3ccccc3)n3c2CCCCC3)cc1`, for which the inhibition is 30.8% (active) and 55.8% (active).

For the molecule `CCOC(=O)C1CCN(C(=O)/C=C/c2cc(OC)c(OC)c(OC)c2)CC1`, the inhibition was -1.4%.

Regarding `O=C(c1ccc(CSc2ccccc2)cc1)N1CCCCCC1`, the inhibition is -0.16%.

As to `CCCOc1ccc2c3c(c(=O)oc2c1OCCC)CCC3`, the inhibition was 21.1% (active).

`O=C(NC(c1ccccc1)c1ccccc1)N1CCN(CCO)CC1`: the inhibition was 3.34%.

Turning to `COc1ccc(N2CCN(C(c3cc4ccc(C)cc4[nH]c3=O)c3nnnn3C3CCCC3)CC2)cc1` (centres undefined), the inhibition is 0.99%.

Regarding `CCC(=O)c1c[nH]c(C(=O)NCC2CCCO2)c1` (centres undefined), the inhibition was 55.6% (active).

With `CCCC(=O)Nc1ccc(Cl)c(NC(=O)c2ccc(Br)o2)c1`, the inhibition was -1.88%.

For the molecule `O=C(CN1CCCCC1)Nc1ccccc1Cl`, the inhibition was -2.44%.

Consider `COc1cc2c(C(=O)N3CCN(C)CC3)c(CSc3ccccc3)n(C)c2cc1Br`, for which the inhibition was 23.3% (active).

In the case of `COC(=O)c1ccc(NC(=S)NN2CCOCC2)cc1`, the inhibition is 4.27%.

Turning to `O=C(Nn1c(SCc2ccc([N+](=O)[O-])cc2)nc2ccccc2c1=O)c1ccc(F)cc1`, the inhibition is 3.79%.

For the molecule `Cc1nc(Nc2ccc(S(=O)(=O)N3CCCC3)cc2)c2nnn(Cc3ccccc3)c2n1`, the inhibition is -11%.

In the case of `CCC[C@@H]1C[C@@]1(CCC)[C@@H](NC(=O)c1ccccc1)c1ccc(C(=O)OC)cc1`, the inhibition was 6.57%.

On to `O=C(NCc1ccccn1)c1cc(-c2ccccc2Cl)on1`, for which the inhibition is 9.55%.

In the case of `OCCNCc1cccc(OCc2ccccc2Cl)c1`, the inhibition was 11.2%.

`Cc1cc(C)cc(C(=O)NC(=S)Nc2ccc3[nH]c(=O)[nH]c3c2)c1`: the inhibition is 6.81%.

Consider `O=C(O)/C=C/c1cn(-c2ccccc2)nc1-c1cccs1`, for which the inhibition was 3.05%.

`O=C(NCCc1ccc(F)cc1)c1n[nH]c2ccccc12`: the inhibition is -0.22%.

For the molecule `O=C(O)c1ccccc1-c1ccccc1C(=O)Nc1nccs1`, the inhibition was 2.4%.

For the molecule `CC(C)Cn1c(CN(Cc2ccccc2)Cc2ccccc2)nc2c1c(=O)n(C)c(=O)n2C`, the inhibition is 13.4%.

Turning to `N#Cc1c(N)nc2c3c(sc(=N)c2c1N)NC(=O)CC3c1ccccc1Cl` (centres undefined), the inhibition is 1.18%.

As to `COCCCNC(=S)N(Cc1ccccc1)Cc1ccc(F)cc1`, the inhibition is 2.32%.

In the case of `COC(=O)C1C(=O)NCC1c1ccc(C)cc1` (centres undefined), the inhibition was -2.75%.

Turning to `COC(=O)c1ccc(COC(=O)c2c(C)nn(Cc3ccccc3Cl)c2Cl)o1`, the inhibition is 22.2% (active).

On to `CCN(CCCNC(=O)CSc1cc(=O)n(C)c2cc(Cl)ccc12)Cc1ccccc1`, for which the inhibition is 1.58%.

Take `CN1CCN(c2ccc(NC(=O)c3ccc4c(c3)OCCO4)cc2Cl)CC1`: the inhibition was 12%.

Regarding `O=C(CC1SCCNC1=O)Nc1ccc(Cl)cc1` (centres undefined), the inhibition was 6.74%.

As to `N#Cc1cnn2cc(CCN3CCOCC3)c(-c3ccc(F)cc3)nc12`, the inhibition was -1.23%.

On to `COc1ccc(-n2nc(C(=O)Nc3cc(OC)c(OC)c(OC)c3)c3ccccc3c2=O)c(OC)c1`, for which the inhibition was 1.85%.

Take `CCn1ccnc1CN1CCCC(C(=O)c2ccc3c4c(cccc24)CC3)C1` (centres undefined): the inhibition is 3.36%.

Consider `CCCOc1ccccc1C1CC(=O)Nc2cc3c(cc21)OCO3` (centres undefined), for which the inhibition was 8.29%.

Consider `COc1ccc(C(c2nnnn2C2CCCCC2)N2CCN(c3ccccc3F)CC2)cc1` (centres undefined), for which the inhibition is 23.3% (active).

In the case of `CCOP(=O)(OCC)C(Nc1cccc(C)c1)c1ccc(F)cc1` (centres undefined), the inhibition was 6.17%.

In the case of `Cc1cc(C)c2[nH]c(=O)c(CN(Cc3ccccc3)C(=S)NCCCN(C)C)cc2c1`, the inhibition was 25.1% (active).

With `COc1cc(CNC2CCCCC2)c(Br)cc1OC1CCCC1`, the inhibition was -5.34%.

For `CC(NC(=O)COC(=O)c1ccc(Cl)cc1O)c1ccc(F)cc1` (centres undefined), the inhibition is -0.49%.

Regarding `CCSC1=NCCN1S(=O)(=O)c1ccc(F)cc1`, the inhibition was -1.87%.

Consider `Cc1ccc2c(c1)C1CN(C)CCC1N2C(=S)Nc1ccc(Cl)cc1Cl` (centres undefined), for which the inhibition was 0.03%.

Consider `Cc1ccc(-c2nnc(SCC(=O)N/N=C/c3cccs3)n2-c2ccc(C)cc2)cc1`, for which the inhibition was 0.85%.

Regarding `COc1ccc(C(=O)O/N=C(\N)Cc2ccc(Cl)cc2Cl)cc1OC`, the inhibition was -3.58%.

Take `ClC1(Cl)CC1CSc1ncn[nH]1` (centres undefined): the inhibition was 3.1%.

Turning to `Cc1ccc(C(=O)N/C(=C/c2ccc(-c3cccc([N+](=O)[O-])c3)o2)C(=O)NCCCN(C)C)cc1`, the inhibition is 27.8% (active).

With `Cc1nn(C)c(C)c1Sc1ccccc1N`, the inhibition was -0.64%.

Regarding `O=C(CCc1nnc(CCCCc2ccccc2)o1)NC(c1cccnc1)C(F)(F)F` (centres undefined), the inhibition was 3.83%.

Turning to `O=C(O)c1ccc(/C=N/NC(=S)NCc2ccccc2)cc1`, the inhibition was 4.72%.

Turning to `CC(Oc1ccc(Cl)cc1)C(=O)OCC(=O)Nc1ncc(Cl)cc1Cl` (centres undefined), the inhibition is 2.64%.

For `OCC1(Cc2ccccc2)CCN(Cc2cc3ccccc3o2)CC1`, the inhibition was 9.75%.

As to `Clc1ccc(-c2cc(COc3ccccc3)no2)cc1Cl`, the inhibition was 5%.

Consider `COc1ccc(-c2[nH]ncc2/C=N/NC(=O)c2cc(Br)ccc2O)c(OC)c1`, for which the inhibition is 4.29%.

Take `CCCOc1ccc(C(=O)NCCc2ccccc2)cc1`: the inhibition was 4.6%.

Turning to `CCC(=O)Nc1cccc(NC(=O)CSc2nnnn2C2CCCC2)c1`, the inhibition was 3.57%.

Turning to `CC(=O)Nc1nc2ccccc2n1Cc1ccc(C)cc1`, the inhibition was 6.94%.

The inhibition is the relative decrease from the control value, in per cent.
